Data published in ChEMBL document CHEMBL1671834, “Novel 3-aryl indoles as progesterone receptor antagonists for uterine fibroids” (ACS Med Chem Lett, 2011).

What was measured:
[1] = target: T1, Progesterone receptor (Homo sapiens) (UniProt P06401); assay: Antagonist activity at human progesterone receptor expressed in HEK293 cells assessed as inhibition of […]-induced transcriptional activity by GRE-driven luciferase reporter gene assay relative to untreated control; type: functional, cell-based; set-up: concentration or dose not given beside the values; settings: concentration not given here
T1 sequence (whole entry): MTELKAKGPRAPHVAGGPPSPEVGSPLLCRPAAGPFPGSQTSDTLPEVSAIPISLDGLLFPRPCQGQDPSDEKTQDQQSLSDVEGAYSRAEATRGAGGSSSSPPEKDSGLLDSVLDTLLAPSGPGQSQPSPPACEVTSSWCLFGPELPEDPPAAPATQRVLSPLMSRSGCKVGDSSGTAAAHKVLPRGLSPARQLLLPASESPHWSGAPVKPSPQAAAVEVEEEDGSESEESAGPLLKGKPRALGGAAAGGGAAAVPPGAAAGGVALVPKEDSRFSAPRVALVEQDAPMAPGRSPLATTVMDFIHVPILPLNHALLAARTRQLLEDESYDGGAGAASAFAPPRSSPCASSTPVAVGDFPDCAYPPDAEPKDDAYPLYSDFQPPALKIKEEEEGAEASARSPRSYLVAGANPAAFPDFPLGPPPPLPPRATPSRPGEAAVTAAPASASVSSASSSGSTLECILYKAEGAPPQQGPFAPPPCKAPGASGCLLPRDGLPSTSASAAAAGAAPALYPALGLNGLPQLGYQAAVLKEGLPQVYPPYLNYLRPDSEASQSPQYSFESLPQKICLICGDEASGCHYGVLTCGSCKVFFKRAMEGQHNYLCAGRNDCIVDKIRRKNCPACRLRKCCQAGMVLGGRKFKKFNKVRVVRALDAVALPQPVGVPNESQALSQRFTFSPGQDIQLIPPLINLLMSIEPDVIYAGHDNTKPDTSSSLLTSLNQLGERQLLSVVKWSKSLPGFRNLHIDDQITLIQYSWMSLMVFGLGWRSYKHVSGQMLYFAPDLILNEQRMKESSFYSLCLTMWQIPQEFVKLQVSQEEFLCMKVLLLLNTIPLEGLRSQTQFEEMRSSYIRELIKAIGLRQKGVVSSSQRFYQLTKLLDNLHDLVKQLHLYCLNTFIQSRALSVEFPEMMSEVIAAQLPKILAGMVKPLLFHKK
Summary of the method: (§1)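 Transcription assay in HEK293 cells cotransfected with full-length human receptor. Values are geometric means of at least duplicate determinations.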

Progesterone receptor [2] = target: T2, Progesterone receptor (Homo sapiens, UniProt P06401); assay: Antagonist activity at human progesterone receptor expressed in HEK293 cells assessed as inhibition of […]-induced transcriptional activity by GRE-driven luciferase reporter gene assay; type: functional, cell-based; summary of the method: as §1
T2 sequence (P06401 whole entry): T1 sequence (whole entry)

Progesterone receptor [3] = target: T2, Progesterone receptor; assay: Displacement of [3H]methyltrienolone from human progesterone receptor expressed in HEK293 cells; type: cell-based
Summary of the method: (§2)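 Competitive binding to recombinant full-length human receptors against tritium-labelled standards. Values are geometric means of at least duplicate determinations.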

[4] = target: T3, Mineralocorticoid receptor (Homo sapiens, UniProt P08235); assay: Displacement of [3H]methyltrienolone from human mineralocorticoid receptor expressed in HEK293 cells; type: cell-based; summary of the method: as §2
T3 sequence (P08235 whole entry): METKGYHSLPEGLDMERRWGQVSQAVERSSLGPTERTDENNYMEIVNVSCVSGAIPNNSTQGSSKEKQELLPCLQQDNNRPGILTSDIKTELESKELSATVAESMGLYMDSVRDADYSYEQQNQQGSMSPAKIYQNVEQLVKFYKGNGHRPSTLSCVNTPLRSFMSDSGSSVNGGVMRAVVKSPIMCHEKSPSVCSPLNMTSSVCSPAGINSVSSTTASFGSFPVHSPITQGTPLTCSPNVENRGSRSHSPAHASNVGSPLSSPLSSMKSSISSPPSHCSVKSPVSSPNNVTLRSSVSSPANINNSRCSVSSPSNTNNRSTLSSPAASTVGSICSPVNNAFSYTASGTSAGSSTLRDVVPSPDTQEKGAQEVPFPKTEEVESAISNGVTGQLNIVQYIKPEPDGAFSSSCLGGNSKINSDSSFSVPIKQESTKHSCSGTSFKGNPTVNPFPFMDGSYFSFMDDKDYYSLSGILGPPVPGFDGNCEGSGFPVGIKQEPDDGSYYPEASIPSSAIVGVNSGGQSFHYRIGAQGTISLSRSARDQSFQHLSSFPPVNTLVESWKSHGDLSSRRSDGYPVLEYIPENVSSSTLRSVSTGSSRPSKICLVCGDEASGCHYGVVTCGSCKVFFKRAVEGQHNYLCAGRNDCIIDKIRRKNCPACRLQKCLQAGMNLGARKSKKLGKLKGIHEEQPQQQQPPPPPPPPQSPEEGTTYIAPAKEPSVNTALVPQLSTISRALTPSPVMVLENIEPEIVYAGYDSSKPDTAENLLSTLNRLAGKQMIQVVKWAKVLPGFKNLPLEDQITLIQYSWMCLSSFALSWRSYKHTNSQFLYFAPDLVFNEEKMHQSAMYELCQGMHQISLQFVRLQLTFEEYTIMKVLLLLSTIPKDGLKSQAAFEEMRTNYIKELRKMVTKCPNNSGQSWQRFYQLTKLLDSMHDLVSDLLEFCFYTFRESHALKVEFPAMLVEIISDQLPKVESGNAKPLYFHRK

| inhibition [1] [%] | IC50 (Progesterone receptor [2]) [nM] | Ki (Progesterone receptor [3]) [nM] | Ki [4] [nM] | Structure (SMILES) |
| --- | --- | --- | --- | --- |
| 96.2 | 6.81 | 0.795 | 1490 | CC(C)n1cc(-c2ccc(C#N)cc2)c2ccc(NS(C)(=O)=O)cc21 |
| 96.8 | 3.89 | 0.32 | 1000 | CC[C@H](C)n1cc(-c2ccc(C#N)cc2)c2ccc(NS(C)(=O)=O)cc21 |
| 87.8 | 485 | 28 | > 4170 | Cn1cc(-c2ccc(C#N)cc2)c2ccc(NS(C)(=O)=O)cc21 |
| 97 | 12.6 | 4.23 | 1770 | CCn1cc(-c2ccc(C#N)cc2)c2ccc(NS(C)(=O)=O)cc21 |
| 91.7 | 765 | 454 | 0.64 | CC(c1ccc(F)cc1)(c1c[nH]c2c(NS(C)(=O)=O)cccc12)C1CC1 (stereo not given) |
| 86.5 | 3720 | 478 | 86.8 | COc1ccc(C(c2ccccc2)c2c[nH]c3ccccc23)cc1 (stereo not given) |
| 94.9 | 2.29 | 0.214 | 849 | CC(C)n1cc(-c2ccc(C#N)c(F)c2)c2ccc(NS(C)(=O)=O)cc21 |
| 95.8 | 3.38 | 0.298 | 126 | Cc1cc(-c2cn(C(C)C)c3cc(NS(C)(=O)=O)ccc23)ccc1C#N |
| 96.2 | 9.92 | 0.834 | 1440 | CC[C@@H](C)n1cc(-c2ccc(C#N)cc2)c2ccc(NS(C)(=O)=O)cc21 |
| 97.4 | 7.28 | 1.45 | 1390 | COc1cc(-c2cn(C(C)C)c3cc(NS(C)(=O)=O)ccc23)ccc1C#N |
